Experiment [1] deals with CF HBE cells cultured at ALI. Kind of experiment: Total nitrate/nitrite release, fluorometric assay, CF HBE ALI cultures. The experiment is classed as cell-based, human. To be noted: for Effect on AIP-1 stimulated nitrate release: inhibitor 10 μM with AIP-1 50 μM; for Effect on nitrate release evoked by C12: inhibitor 10 μM with C12 100 μM. The essentials: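 Primary CF human bronchial epithelial cells, carrying scrambled shRNA or T2R14 knockdown, were seeded on collagen-coated Transwells at 500,000 cells/well and grown at air-liquid interface to day 30. The apical surface was exposed for 18 h to C12 (100 µM) or AIP-1 (50 µM), with or without gallein or U73122 (10 μM each). Apical secretions were mixed with reductase cofactor for 30 min at room temperature, then total nitrate/nitrite was read fluorometrically.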

The target in experiment [2] is T1, T2R14 (Homo sapiens, UniProt Q9NYV8).
T1 sequence (Q9NYV8 1-317): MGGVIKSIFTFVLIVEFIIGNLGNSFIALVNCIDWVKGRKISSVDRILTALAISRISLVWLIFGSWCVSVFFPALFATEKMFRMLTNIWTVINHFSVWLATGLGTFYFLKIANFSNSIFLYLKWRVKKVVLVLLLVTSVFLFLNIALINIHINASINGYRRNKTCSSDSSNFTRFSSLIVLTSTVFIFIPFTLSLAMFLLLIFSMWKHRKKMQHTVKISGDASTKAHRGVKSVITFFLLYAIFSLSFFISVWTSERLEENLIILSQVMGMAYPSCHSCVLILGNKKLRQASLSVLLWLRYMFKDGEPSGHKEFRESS
Kind of experiment: Intracellular calcium mobilization in human bronchial epithelial. The format is cell-based. A general note: Calcium assays in cells follow changes in intracellular calcium, usually with a dye or a luminescent sensor.

For experiment [3], the target named is T1, T2R14. Kind of experiment: Intracellular calcium mobilization in HEK293T cells overexpressing T2R14. As to conditions: for Intracellular calcium mobilization: HEK293T cells overexpressing T2R14, concentration series. The experiment is classed as cell-based. The procedure, abridged: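 HEK293T cells overexpressing T2R14 were loaded for agonist-induced intracellular calcium mobilization. They were treated with increasing concentrations of the bacterial quorum-sensing molecule 3-oxo-C12-AHL (4.5–300 μM), tyrosol (15–1000 μM) or farnesol (7.5–500 μM).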

The subject of experiment [4] is NuLi-1 and CuFi-1 cells. Description: cAMP response to CFTR corrector in airway epithelial cell lines. The experiment is classed as cell-based, human. As to conditions: 5 µM for 24 h.
The mark [5] stands for this setting: EC50, intracellular calcium mobilization, both BCF and BD cells.

Turning to `CCCCCCCCCC(=O)CC(=O)N[C@H]1CCOC1=O` [C12, 3-oxo-12-AHL], in experiment [1] (apical exposure 18 h, C12 100 μM, AIP-1 50 μM), the “Total nitrate release vs untreated controls” value is “significant elevation of total nitrate release”. Moreover, the EC50 (in general, the concentration giving half of the maximal effect) is ~100 µM in experiment [2] (read-out: EC50, intracellular calcium mobilization, both BCF and BD cells); ~60 µM in experiment [3] (read-out: EC50, intracellular calcium mobilization, HEK 293T cells overexpressing T2R14). The Intracellular calcium mobilization result in experiment [3] was “concentration dependent increase in intracellular calcium mobilization”.
Regarding `CN(C)CCOC(c1ccccc1)c1ccccc1` [DPH, diphenhydramine], in experiment [2] (EC50, Ca2+ mobilization, all the cell types investigated (NuLi-1, CuFi-1, BD, BCF)), the concentration giving a half-maximal response (EC50) is ~500 µM.
`O=C1OC2(c3ccccc31)c1ccc(O)c(O)c1Oc1c2ccc(O)c1O` [Gallein]: in experiment [1], the “Effect on AIP-1 stimulated nitrate release” value is listed as “without altering the AIP-1 stimulated release significantly” and the “Effect on nitrate release evoked by C12” value is “reduced the nitrate release evoked by C12”.
For `COc1ccc2c(c1)CC[C@@H]1[C@@H]2CC[C@]2(C)[C@@H](NCCCCCCN3C(=O)C=CC3=O)CC[C@@H]12` [U73122], in that order: “without altering the AIP-1 stimulated release significantly” and “reduced the nitrate release evoked by C12”.
With `Cc1ccc(NC(=O)C2(c3ccc4c(c3)OC(F)(F)O4)CC2)nc1-c1cccc(C(=O)O)c1` [VX-809, lumacaftor], the entries for the “cAMP levels in response to forskolin” value in experiment [4] (CuFi-1 cells) and in experiment [4] (NuLi cells) were “significant increase in cAMP levels” and “No significant change”, respectively.
In the case of `CC(C)=CCC/C(C)=C/CC/C(C)=C/CO` [farnesol], the concentration for a half-maximal effect (EC50) in experiment [2] (setting [5]) was ~120 µM. In experiment [3], the Intracellular calcium mobilization result is “concentration dependent increase in intracellular calcium mobilization”.
As for `OCCc1ccc(O)cc1` [tyrosol], the EC50 in experiment [2] (setting [5]) is ~100 µM. In addition, the Intracellular calcium mobilization result in experiment [3] is given as “concentration dependent increase in intracellular calcium mobilization”.

For the origin of these results see article PMC11613190 (iScience, 2024).
